# From ChEMBL document CHEMBL1140901, “Discovery of novel arylethynyltriazole ribonucleosides with selective and effective antiviral and antiproliferative activity” (J Med Chem, 2009)
# Active and inactive are the calls of the source. The calls are words filed in the database; no cut-off is given here.
# Key:
# MIA PaCa-2 [1] = assay: Induction of apoptosis in human MIAPaCa2 cells assessed as increase in DNA/histone nucleosome release into cytoplasm after 48 hrs by ELISA; type: functional
# Summary of the method: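 MiaPaCa-2 cells seeded 15 000/well for 24 h, then treated 48 h, untreated as control. Lysate supernatant captured on streptavidin plate with biotin anti-histone and peroxidase anti-DNA antibodies, 2 h at room temperature. After washing, peroxidase substrate added for 20 min, read at 405/490 nm. Result given as fold absorbance over control. Triplicate.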
# MIA PaCa-2 [2] = assay: Antitumor activity against human MIAPaCa2 cells transfected mouse assessed as reduction of tumor volume at 150 mg/kg, ip administered every 3 days for 4 weeks measured after 2 weeks; type: functional; design: scale not given: the % may be the effect or the level left; conditions: route intraperitoneal
# Summary of the method: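 Male nude mice, 6 weeks old, inoculated subcutaneously with about 1 × 10⁷ MiaPaCa-2 cells plus 0.1 mL Matrigel. At 100 mm³ tumours, mice randomised; untreated mice served as control; five per group. Tumour volume measured weekly as length × width × depth × 0.5236. Mean ± SE, Student's t test.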
# MIA PaCa-2 [3] = assay: Cell clycle arrest in human MIAPaCa2 cells assessed as increase in sub-G1/G0 fraction after 48 hrs by flow cytometry analysis; type: functional
# Summary of the method: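 MiaPaCa-2 cells seeded at 10⁶ per 10 cm dish and left overnight. Treated 48 h, untreated as negative control. Cells trypsinised, fixed overnight in cold 70% ethanol at 4 °C, treated with RNase (500 µg/mL) and stained with propidium iodide (50 µg/mL). Sub-G1/G0 ratio read by flow cytometry on 10⁶ cells. Run in triplicate.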
# MIA PaCa-2 [4] = assay: Induction of apoptosis in human MIAPaCa2 cells assessed as increase in caspase 3/7 activation after 48 hrs; type: functional
# Summary of the method: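 MiaPaCa-2 cells seeded 15 000/well; 24 h later treated 48 h. Caspase-3/7 measured by cleavage of fluorogenic Z-DEVD-R110 substrate (Apo-ONE reagent). Reagent incubated 30 min at room temperature, then fluorescence read. Triplicate; mean ± SE, n = 3.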
# MIA PaCa-2 [5] = assay: Antiproliferative activity against human MIAPaCa2 cells after 2 days by MTT assay; type: functional
# Summary of the method: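 MiaPaCa-2 cells in DMEM with 10% FBS, seeded 15 000/well and left to attach overnight. Medium then replaced with compound at different concentrations, untreated medium as control. Incubated 48 h at 37 °C, 5% CO2. Viable cells read by MTT colorimetric assay.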
# [6] = Cytotoxicity against human HuH6 cells; type: cell-based
# Summary of the method: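 Huh-6 replicon cells were seeded at 15 000/well, handled as for Huh-9-13 (2% FCS DMEM, 3-fold serial dilutions without G418), and incubated 3 days at 37 °C. CC₅₀ is the µM concentration inhibiting Huh cell proliferation by 50%, given as mean ± SE (n ≥ 3).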
# [7] = Cytotoxicity against human Huh-9-13 cells; type: cell-based
# Summary of the method: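 Huh-9-13 replicon cells were seeded at 5000/well in DMEM with 2% FCS and 1000 µg/mL G418 and incubated 24 h at 37 °C. They then received 3-fold serial compound dilutions in G418-free medium for 4 days at 37 °C. CC₅₀ is the µM concentration inhibiting Huh cell proliferation by 50%, given as mean ± SE (n ≥ 3).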
# Hepatitis C virus [8] = assay: Antiviral activity against HCV in human Huh9.13 cells assessed as inhibition of replicon replication; type: functional, organism-based, Hepacivirus hominis
# Summary of the method: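 Huh-9-13 replicon cells seeded 5000/well in DMEM with 2% FCS and 1000 µg/mL G418. After 24 h at 37 °C, 3-fold serial dilutions given without G418 for 4 days. Cells washed and lysed, replicon RNA quantified by real-time PCR. EC50 is 50% drop in HCV RNA versus untreated control; mean ± SE, n ≥ 3.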
# Hepatitis C virus [9] = assay: Antiviral activity against HCV in human HuH5.2 cells assessed as inhibition of replicon replication; type: functional, organism-based, Hepacivirus hominis; conditions: Huh-5-2
# Summary of the method: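 Huh-5-2 replicon cells seeded 5000/well in DMEM with 2% FCS and 250 µg/mL G418. After 24 h at 37 °C, 3-fold serial dilutions given in DMEM without G418. Incubated 4 days at 37 °C. Replicon read as luciferase activity (Steady-Glo). EC50 is 50% inhibition of replication; mean ± SE, n ≥ 3.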
# Hepatitis C virus [10] = assay: Antiviral activity against HCV in human HuH6 cells assessed as inhibition of replicon replication; type: functional, organism-based, Hepacivirus hominis; conditions: HuH-6
# Summary of the method: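 Huh-6 replicon cells seeded 15 000/well and treated with serial compound dilutions as for Huh-9-13. Incubated 3 days at 37 °C, then lysed in cells-to-cDNA buffer. Replicon RNA quantified by real-time PCR. EC50 is 50% drop in HCV RNA versus untreated control; mean ± SE, n ≥ 3.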
# [11] = Cytotoxicity against human HuH5.2 cells; type: cell-based, Huh-5-2
# Summary of the method: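 Huh-5-2 replicon cells were seeded at 5000/well in DMEM with 2% FCS and 250 µg/mL G418 and kept 24 h at 37 °C (5% CO₂). They were then exposed to 3-fold serial dilutions in medium without G418 for 4 days at 37 °C. CC₅₀ is the µM concentration inhibiting Huh cell proliferation by 50%, given as mean ± SE (n ≥ 3).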
# MIA PaCa-2 [12] = assay: Antiproliferative activity against human MIAPaCa2 cells by MTT assay; type: functional, cell-based
# Summary of the method: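 MiaPaCa-2 pancreatic cancer cells in DMEM with 10% FBS, seeded at 15 000/well and allowed to attach overnight. Medium was then replaced with fresh medium containing compound, or medium alone as control. Cells were incubated for 48 h at 37 °C with 5% CO₂, and viable cells were counted by MTT colorimetric assay.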
SMILES,fold change (FC) (MIA PaCa-2 [1]),Activity (MIA PaCa-2 [2]) [%],fold change (FC) (MIA PaCa-2 [3]),fold change (FC) (MIA PaCa-2 [4]),inhibition (INH) (MIA PaCa-2 [5]) [%],CC50 [6] [µM],CC50 [7] [µM],EC50 (Hepatitis C virus [8]) [µM],EC50 (Hepatitis C virus [9]) [µM],EC50 (Hepatitis C virus [10]) [µM],CC50 [11] [µM],Activity (MIA PaCa-2 [12])
COC(=O)c1nc(C#Cc2ccc(C(F)(F)F)cc2)n([C@@H]2O[C@H](COC(C)=O)[C@@H](OC(C)=O)[C@H]2OC(C)=O)n1,3,60,3,6.8,59,–,–,–,–,–,–,–
NC(=O)c1ncn([C@@H]2O[C@H](CO)[C@@H](O)[C@H]2O)n1 [RIBAVIRIN],–,–,–,–,–,> 100,229,84,28.7,33,–,–
NC(=O)c1nc(C#Cc2ccc(F)cc2)n(COCCO)n1,–,–,–,–,–,132,> 160,125,72.3,95.3,> 160,–
COC(=O)c1nc(C#CC2(O)CCCC2)n([C@@H]2O[C@H](COC(C)=O)[C@@H](OC(C)=O)[C@H]2OC(C)=O)n1,–,–,–,–,–,> 105,> 105,54.3,52.3,25.1,> 105,–
NC(=O)c1nc(C#Cc2ccc(C(F)(F)F)cc2)n([C@@H]2O[C@H](CO)[C@@H](O)[C@H]2O)n1,–,–,–,–,–,> 120,> 120,19.4,17.7,43.7,82.5,–
NC(=O)c1nc(C#Cc2ccc(C(F)(F)F)cc2)n(COCCO)n1,–,–,–,–,–,87.5,79,36.7,14.1,50.8,–,inactive
NC(=O)c1nc(C#Cc2ccccc2)n(COCCO)n1,–,–,–,–,–,> 170,> 170,> 164,62.9,112,> 170,–
Nc1ccn([C@@H]2O[C@H](CO)[C@@H](O)C2(F)F)c(=O)n1 [GEMCITABINE],–,–,–,2,29,–,–,–,–,–,–,–
